Data taken from ChEMBL document CHEMBL1811814, “Synthesis and evaluation of indole, pyrazole, chromone and pyrimidine based conjugates for tumor growth inhibitory activities--development of highly efficacious cytotoxic agents” (Eur J Med Chem, 2010).

Assays:
Format in all cases: functional
Set-up in all cases: scale not given: the % may be the effect or the level left
SN12C = test: Growth inhibition of human SN12C cells assessed tumor cell growth at 10^-5 M
Outline: (§1)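 NCI 60-human-tumor-cell-line panel screen. Each compound was tested at a single concentration of 10^-5 M, and percent growth of tumor cells was recorded for each cell line. Growth inhibition was expressed from these percent-growth values.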

SK-MEL-2 = test: Growth inhibition of human SK-MEL-2 cells assessed tumor cell growth at 10^-5 M; outline: as §1
SK-MEL-5 = test: Growth inhibition of human SK-MEL-5 cells assessed tumor cell growth at 10^-5 M; outline: as §1
M14 = test: Growth inhibition of human M14 cells assessed tumor cell growth at 10^-5 M; outline: as §1
HOP-92 = test: Growth inhibition of human HOP92 cells assessed tumor cell growth at 10^-5 M; outline: as §1
786-0 = test: Growth inhibition of human 786-0 cells assessed tumor cell growth at 10^-5 M; outline: as §1
SNB-19 = test: Growth inhibition of human SNB19 cells assessed tumor cell growth at 10^-5 M
Outline: (§2)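 Single-dose screen at 10^-5 M across the 60 human tumor cell line panel, run to NCI standards. The value is the percent growth of each cell line in the presence of compound. Compounds active at this dose moved on to five-concentration testing (10^-4 to 10^-8 M).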

UACC-62 = test: Growth inhibition of human UACC62 cells assessed tumor cell growth at 10^-5 M; outline: as §2
DU-145 = test: Growth inhibition of human DU145 cells assessed tumor cell growth at 10^-5 M; outline: as §1
HCT-15 = test: Growth inhibition of human HCT15 cells assessed tumor cell growth at 10^-5 M; outline: as §1
COLO 205 = test: Growth inhibition of human COLO205 cells assessed tumor cell growth at 10^-5 M; outline: as §1
KM12 = test: Growth inhibition of human KM12 cells assessed tumor cell growth at 10^-5 M; outline: as §1
NCI-H23 = test: Growth inhibition of human NCI-H23 cells assessed tumor cell growth at 10^-5 M; outline: as §1
SF-268 = test: Growth inhibition of human SF268 cells assessed tumor cell growth at 10^-5 M; outline: as §1
UO-31 = test: Growth inhibition of human UO31 cells assessed tumor cell growth at 10^-5 M; outline: as §2
BT-549 = test: Growth inhibition of human BT549 cells assessed tumor cell growth at 10^-5 M; outline: as §1
HOP-62 = test: Growth inhibition of human HOP62 cells assessed tumor cell growth at 10^-5 M; outline: as §1
SK-MEL-28 = test: Growth inhibition of human SK-MEL-28 cells assessed tumor cell growth at 10^-5 M; outline: as §1
U-251 = test: Growth inhibition of human U251 cells assessed tumor cell growth at 10^-5 M; outline: as §2
SK-OV-3 = test: Growth inhibition of human SKOV3 cells assessed tumor cell growth at 10^-5 M; outline: as §1
TK-10 = test: Growth inhibition of human TK10 cells assessed tumor cell growth at 10^-5 M; outline: as §2
T47D = test: Growth inhibition of human T47D cells assessed tumor cell growth at 10^-5 M; outline: as §2
A549 = test: Growth inhibition of human A549 cells assessed tumor cell growth at 10^-5 M; outline: as §1
HT-29 = test: Growth inhibition of human HT-29 cells assessed tumor cell growth at 10^-5 M; outline: as §1
SF-295 = test: Growth inhibition of human SF295 cells assessed tumor cell growth at 10^-5 M; outline: as §1
EKVX = test: Growth inhibition of human EKVX cells assessed tumor cell growth at 10^-5 M; outline: as §1
UACC-257 = test: Growth inhibition of human UACC257 cells assessed tumor cell growth at 10^-5 M; outline: as §2
IGROV-1 = test: Growth inhibition of human IGROV1 cells assessed tumor cell growth at 10^-5 M; outline: as §1
MDA-MB-231 = test: Growth inhibition of human MDA-MB-231 cells assessed tumor cell growth at 10^-5 M; outline: as §1
MDA-MB-468 = test: Growth inhibition of human MDA-MB-468 cells assessed tumor cell growth at 10^-5 M; outline: as §1
OVCAR-5 = test: Growth inhibition of human OVCAR5 cells assessed tumor cell growth at 10^-5 M; outline: as §1
OVCAR-4 = test: Growth inhibition of human OVCAR4 cells assessed tumor cell growth at 10^-5 M; outline: as §1
SF-539 = test: Growth inhibition of human SF539 cells assessed tumor cell growth at 10^-5 M; outline: as §1
CCRF-CEM = test: Growth inhibition of human CCRF-CEM cells assessed tumor cell growth at 10^-5 M; outline: as §1
Malme-3M = test: Growth inhibition of human MALME-3M cells assessed tumor cell growth at 10^-5 M; outline: as §1
RXF 393 = test: Growth inhibition of human RXF393 cells assessed tumor cell growth at 10^-5 M; outline: as §1
HCC 2998 = test: Growth inhibition of human HCC2998 cells assessed tumor cell growth at 10^-5 M; outline: as §1
NCI-H522 = test: Growth inhibition of human NCI-H522 cells assessed tumor cell growth at 10^-5 M; outline: as §1
LOX IMVI = test: Growth inhibition of human LOXIMVI cells assessed tumor cell growth at 10^-5 M; outline: as §1
MDA-MB-435 = test: Growth inhibition of human MDA-MB-435 cells assessed tumor cell growth at 10^-5 M; outline: as §1
SW-620 = test: Growth inhibition of human SW620 cells assessed tumor cell growth at 10^-5 M; outline: as §2
HCT-116 = test: Growth inhibition of human HCT116 cells assessed tumor cell growth at 10^-5 M; outline: as §1
K562 = test: Growth inhibition of human K562 cells assessed tumor cell growth at 10^-5 M; outline: as §1
ACHN = test: Growth inhibition of human ACHN cells assessed tumor cell growth at 10^-5 M; outline: as §1
OVCAR-8 = test: Growth inhibition of human OVCAR8 cells assessed tumor cell growth at 10^-5 M; outline: as §1
A498 = test: Growth inhibition of human A498 cells assessed tumor cell growth at 10^-5 M; outline: as §1
MOLT-4 = test: Growth inhibition of human MOLT4 cells assessed tumor cell growth at 10^-5 M; outline: as §1
PC-3 = test: Growth inhibition of human PC3 cells assessed tumor cell growth at 10^-5 M; outline: as §1
HL-60(TB) = test: Growth inhibition of human HL-60(TB) cells assessed tumor cell growth at 10^-5 M
Outline: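 HL-60(TB), part of the 60-line panel, tested at a single concentration of 10^-5 M. The read-out is percent tumor cell growth relative to untreated growth.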

NCI/ADR-RES = test: Growth inhibition of human NCI/ADR-RES cells assessed tumor cell growth at 10^-5 M; outline: as §1
NCI-H322M = test: Growth inhibition of human NCI-H322M cells assessed tumor cell growth at 10^-5 M; outline: as §1
[1] = Growth inhibition of human Hs 578T cells assessed tumor cell growth at 10^-5 M; outline: as §1
MCF7 = test: Growth inhibition of human MCF7 cells assessed tumor cell growth at 10^-5 M; outline: as §1
SNB-75 = test: Growth inhibition of human SNB75 cells assessed tumor cell growth at 10^-5 M; outline: as §2
[2] = Growth inhibition of human […] cells assessed tumor cell growth at 10^-5 M; outline: as §1
NCI-H460 = test: Growth inhibition of human NCI-H460 cells assessed tumor cell growth at 10^-5 M; outline: as §1
NCI-H226 = test: Growth inhibition of human NCI-H226 cells assessed tumor cell growth at 10^-5 M; outline: as §1
OVCAR-3 = test: Growth inhibition of human OVCAR3 cells assessed tumor cell growth at 10^-5 M; outline: as §1
CAKI-1 = test: Growth inhibition of human Caki1 cells assessed tumor cell growth at 10^-5 M; outline: as §1

Compound: O=C1/C(=C\c2cn(C(=O)c3c(Cl)cccc3Cl)c3ccccc23)c2ccccc2N1C(=O)c1c(Cl)cccc1Cl
- Activity (SN12C): 92.7%
- Activity (SK-MEL-2): 92.3%
- Activity (SK-MEL-5): 84.8%
- Activity (M14): 94.2%
- Activity (HOP-92): 48.5%
- Activity (786-0): 100%
- Activity (SNB-19): 97.3%
- Activity (UACC-62): 63.8%
- Activity (DU-145): 135%
- Activity (HCT-15): 65.9%
- Activity (COLO 205): 69%
- Activity (KM12): 99.3%
- Activity (NCI-H23): 96.6%
- Activity (SF-268): 95.7%
- Activity (UO-31): 72%
- Activity (BT-549): 85.3%
- Activity (HOP-62): 98.7%
- Activity (SK-MEL-28): 103%
- Activity (U-251): 87.1%
- Activity (SK-OV-3): 93.4%
- Activity (TK-10): 101%
- Activity (T47D): 91.6%
- Activity (A549): 91.2%
- Activity (HT-29): 108%
- Activity (SF-295): 90.6%
- Activity (EKVX): 99.4%
- Activity (UACC-257): 104%
- Activity (IGROV-1): 69.9%
- Activity (MDA-MB-231): 74.3%
- Activity (MDA-MB-468): 126%
- Activity (OVCAR-5): 83.7%
- Activity (OVCAR-4): 104%
- Activity (SF-539): 95%
- Activity (CCRF-CEM): 87%
- Activity (Malme-3M): 94.9%
- Activity (RXF 393): 113%
- Activity (HCC 2998): 116%
- Activity (NCI-H522): 87.4%
- Activity (LOX IMVI): 95.8%
- Activity (MDA-MB-435): 112%
- Activity (SW-620): 117%
- Activity (HCT-116): 82.5%
- Activity (K562): 85.2%
- Activity (ACHN): 78.6%
- Activity (OVCAR-8): 94.1%
- Activity (A498): 126%
- Activity (MOLT-4): 84%
- Activity (PC-3): 73.1%
- Activity (HL-60(TB)): 109%
- Activity (NCI/ADR-RES): 104%
- Activity (NCI-H322M): 124%
- Activity [1]: 152%
- Activity (MCF7): 84.8%
- Activity (SNB-75): 88.8%
- Activity [2]: 75%
- Activity (NCI-H460): 114%
- Activity (NCI-H226): 92.9%
- Activity (OVCAR-3): 96.7%
- Activity (CAKI-1): 67.5%
